# EBV gp42 inh = blocks Epstein-Barr virus glycoprotein 42 binding; Q1HVG2; Fluorescence polarization binding assay, mP read-out; inhibition, % (tested at 21.74 µM); 220,000 tested, 0.42% active; in the data active means inhibition above about 50%
# Target sequence (Q1HVG2 whole entry, looked up): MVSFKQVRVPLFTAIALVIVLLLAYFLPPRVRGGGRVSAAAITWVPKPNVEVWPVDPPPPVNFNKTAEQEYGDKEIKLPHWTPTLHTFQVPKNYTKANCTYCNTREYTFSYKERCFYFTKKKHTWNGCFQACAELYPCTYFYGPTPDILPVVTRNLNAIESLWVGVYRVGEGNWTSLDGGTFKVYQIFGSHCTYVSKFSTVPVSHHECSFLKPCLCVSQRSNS
# RBBP9 inhibitor = blocks human serine hydrolase RBBP9; O75884; recombinant RBBP9, FP-Rh probe fluorescence polarization; inhibition, % at 7.94 µM; 220,000 tested, 0.2% active;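 active means inhibition above the campaign mean of all tested compounds plus 3 SD, cut at about 14% in these data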
#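 System: RBBP9 protein / Quantity: 2.5 µM RBBP9 dispensing solution, before mixing / Also added: Serine-hydrolase probe FP-Rh, 375 nM pre-mixing / Dosing: 7.94 µM single dose, 0.794% DMSO / Timing: enzyme-compound preincubation 30 min, then probe labeling 45 min, 25 °C / Signal: FP readout at 525/598 nm / Controls: DMSO-treated enzyme wells and wells lacking RBBP9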
# Mcl1 Bid PPI = disrupts binding of human Mcl-1 to Bid peptide; inhibition, % at 21.7 µM; 220,000 tested, 0.97% active; Q07820; TR-FRET Mcl-1/Bid-Dy647 peptide binding, 1536-well; AID 1021;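 active means compounds that cut the binding signal by more than half at the single screening dose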;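 further: His-tagged Mcl-1 with europium anti-His antibody binding Bid BH3 peptide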
# Target sequence (Q07820 whole entry, looked up): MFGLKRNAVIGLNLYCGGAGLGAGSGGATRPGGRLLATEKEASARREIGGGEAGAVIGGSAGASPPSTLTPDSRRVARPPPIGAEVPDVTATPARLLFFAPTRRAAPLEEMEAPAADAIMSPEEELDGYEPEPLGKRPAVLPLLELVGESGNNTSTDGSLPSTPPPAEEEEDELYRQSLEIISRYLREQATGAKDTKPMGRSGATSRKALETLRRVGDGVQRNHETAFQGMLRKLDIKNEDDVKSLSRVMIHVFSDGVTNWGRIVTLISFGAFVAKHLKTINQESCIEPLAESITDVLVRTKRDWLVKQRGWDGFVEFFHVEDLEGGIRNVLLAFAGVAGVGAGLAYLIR
# MCL1-BIM inh = MCL1-BIM-BH3 interaction inhibition (human); GST-MCL1 / FITC-Bim-BH3 fluorescence polarization; inhibition, % at 10.9 µM; 320,000 tested, 0.68% active;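 active means inhibition above the mean inhibition of all tested compounds plus 3 SD, set per campaign, cut at about 40% in these data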;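 further: higher means more loss of mP so more displacement of Bim peptide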
# Bim-Mcl-1 = inhibitors of Bim-Mcl-1 interaction, human; 190,000 tested, 0.1% active; Bead-based flow cytometry, Bim peptide-Mcl-1 binding; Q07820; inhibition, % at 10 µM; in the data active means inhibition above about 40%
# Mcl1-Noxa inh = Mcl-1/Noxa interaction inhibition; inhibition, % at 21.7 µM; Q07820; TR-FRET Mcl-1/Noxa peptide binding, 2 h; 220,000 tested, 1.5% active;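 active means compounds that cut the protein-peptide binding signal by more than 50% relative to plate controls in a single-dose test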;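 further: His-tagged Mcl-1 with rhodamine Noxa BH3 peptide and terbium anti-His antibody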
# A number is an active result; 0 = inactive; - = no result shown; + = active, no number. Only some compounds are listed: those with a hit (about 2.2% of all), similar ones and a draw of the others.
SMILES,EBV gp42 inh,RBBP9 inhibitor,Mcl1 Bid PPI,MCL1-BIM inh,Bim-Mcl-1,Mcl1-Noxa inh
Oc1ccc(N2CCN(c3nc(-c4cccs4)nc4ccccc34)CC2)cc1,0,0,0,44,-,94
Cc1ccc(-n2[nH]c(C)c(C=Nc3ccc(S(=O)(=O)Nc4nccs4)cc3)c2=O)cc1C,0,0,0,0,0,60.7
COc1ccc(N2CCN(C(=S)Nc3ccccc3OC)CC2)cc1,-,-,-,0,-,-
Cc1ccc(CNC(=O)Cn2cc(C(F)(F)F)ccc2=O)cc1,0,0,0,0,0,0
COc1ccc(S(=O)(=O)Nc2ccccc2)cc1,-,-,-,0,-,-
COCCn1c(=N)c(C(=O)NCc2ccco2)cc2c(=O)n3cc(C)ccc3nc21,0,0,0,69,0,0
C#CCn1c(=NC(=O)c2ccc(Br)s2)sc2cc(NC(C)=O)ccc21,0,0,58,0,0,0
Cc1ccc(S(=O)(=O)CCC(=O)OCC(=O)Nc2ccc(N3CCOCC3)cc2)cc1,-,-,-,0,-,-
O=C(O)c1ccc(-n2c(=O)c3ccccc3c3ccccc3c2=O)cc1,0,0,0,0,0,0
CC(=O)c1ccc(N2CCN(C(=O)CCS(=O)(=O)c3ccc4c(c3)NC(=O)CS4)CC2)cc1,-,-,-,0,-,-
O=c1[nH]c2cc3ccccc3cc2nc1C(F)(F)F,0,0,0,0,0,0
COc1ccc(NC(=O)CN(C)C(=O)c2cc3c(s2)CCCCC3)cc1,-,-,-,0,-,-
Cc1nc2sc3c(c2c2nc(-c4ccco4)nn12)CCCC3,0,0,0,-,0,0
Cc1ccc(C(=O)n2nnc3ccccc32)cc1,-,0,-,0,-,-
O=[N+]([O-])c1ccccc1Oc1ccc(S(=O)(=O)N2CCOCC2)cc1,-,-,-,0,-,-
CCOC(=O)c1sc(SCC(=O)Nc2ccc(N(C)C)cc2)nc1N,0,0,0,0,0,72
NC(=O)COc1c(-c2ccccc2)oc2ccccc2c1=O,0,0,97.5,0,0,0
Cc1cc2nc3ccc(=[N+](C)C)cc-3sc2cc1N,0,0,0,-,-,51
C[C@]12CC[C@@H]3c4ccc(O)cc4CC[C@H]3[C@@H]1CC[C@@H]2O,0,0,0,0,0,0
CC(C)c1cc(C(C)C)c(S(=O)(=O)N2c3ccccc3[C@@]3(Br)C[C@H]4C(=O)N[C@@H](Cc5ccccc5)C(=O)N4[C@@H]23)c(C(C)C)c1,-,-,-,0,-,-
Cc1ccc(OCC(=O)NCc2ccco2)c([N+](=O)[O-])n1,0,0,79.6,0,0,0
Cc1cc(NC(=O)CCC(=O)N(c2ccccc2)C(C(=O)NC2CCCC2)c2ccc(F)cc2)no1 (configuration not stated),-,-,-,0,-,-
N=c1c(C(=O)NCc2ccco2)cc2c(=O)n3ccccc3nc2n1CCc1ccccc1,0,0,0,0,0,68
COc1ccc(C(=O)Nc2cccc(/C=C(\CCC(=O)O)c3nc4ccccc4s3)c2)cc1,0,0,0,0,-,85
CN(C(=O)c1coc(=O)c2ccccc12)c1ccc(Br)cc1,0,0,0,0,0,0
SMILES,EBV gp42 inh,RBBP9 inhibitor,Mcl1 Bid PPI,MCL1-BIM inh,Bim-Mcl-1,Mcl1-Noxa inh
CCCCn1c(NCc2cccs2)nc2ccccc21,0,0,0,0,0,50.5
O=C(NC1CCCC1)c1cccc2c1C(=O)c1ccc(Cl)cc1S2(=O)=O,-,-,-,0,-,-
CCOc1ccc(OCC)c(NC(=O)CN2CCN(c3ccc(C)cc3C)CC2)c1,0,0,50.6,0,0,0
Cc1c(NC(=O)c2ccc(S(=O)(=O)N(C)c3ccccc3)cc2)c(=O)n(-c2ccccc2)n1C,0,0,0,0,0,0
CCN(CC)c1ccc(/C=C(\C#N)C(=O)c2ccc(Br)cc2)cc1,+,0,0,44.9,-,0
COc1ccc(-c2[nH]c(-c3ccc(Cl)cc3)nc2SCC(=O)Nc2nccs2)cc1,0,0,0,0,0,0
O=C(Nc1nnc(-c2ccco2)s1)C1CC1,0,0,77,0,0,0
O=C(CSc1nnc(-c2ccco2)o1)c1ccc[nH]1,0,0,0,0,0,56
Nc1nn2c(-c3ccccc3)cc(=O)[nH]c2c1N=Nc1ccc(Br)cc1,60,0,0,-,0,92
CCCCCC1CC(CC#CCN2CCOCC2)C(=O)O1 (configuration not stated),0,0,51,0,0,0
CCNC(=O)CN1C(=O)NC2(CCOc3ccccc32)C1=O (configuration not stated),-,-,-,0,-,-
Clc1cncc(Cl)c1NNc1c2ccccc2nc2ccccc12,0,0,0,0,0,57.6
O=S(=O)(Nc1nc2ccccc2nc1NCc1ccco1)c1ccc(Cl)cc1,0,0,0,0,0,0
CCC(C)(C)n1nnnc1C(c1ccc(O)c(OC)c1)N1CCN(c2nc3ccccc3s2)CC1 (configuration not stated),0,0,0,0,0,68
CCc1ccc(C(C(=O)NC2CCCCC2)N(C(=O)c2csnn2)C2CC2)cc1 (configuration not stated),-,-,-,0,-,-
CC1(C)Cc2c(c(-c3ccco3)nc3sc4c(NCCO)ncnc4c23)CO1,0,0,0,0,0,54
COc1ccc(C(C)=O)cc1COc1ccc(Cl)cc1Cl,0,0,92.5,0,-,0
CCCCN(C)C(=O)c1coc(=O)c2ccccc12,0,0,94,0,0,0
CCCCCC(=O)Nc1cccc(C2=NOC3(C2)C[C@@H](C(N)=O)N(C(=O)C2(C)CC2)C3)c1 (some centres not stated),0,-,0,0,-,0
CN1CCN(c2ccc(Cl)cc2NC(=O)c2ccc(S(=O)(=O)N(C)C)cc2)CC1,0,0,0,0,0,55
Cc1nc2cc(N3CCN(C)CC3)c(NC(=O)Cc3ccccc3)cc2c(=O)n1Cc1ccccc1,0,0,0,0,0,0
CC(C)N1C(=O)/C(=C\c2nc3ccccc3c(=O)n2-c2ccccc2)c2ccccc21,0,0,0,0,0,0
COCCN(C(=O)C1CCCO1)c1c(N)n(CC(C)C)c(=O)[nH]c1=O (configuration not stated),-,-,-,0,-,-
Cc1ncc(CO)c(/C=N/NC(=S)Nc2ccc(Cl)c(Cl)c2)c1O,0,0,0,0,0,71.0
COc1ccc(S(=O)(=O)Nc2cccnc2)cc1,0,0,0,0,-,0
CC1=C(C#N)C(=O)NC(=O)/C1=C/c1ccc(-c2ccc(S(N)(=O)=O)cc2)o1,0,0,0,0,0,87
CCCn1c(NCc2cccs2)nc2ccccc21,0,0,0,0,0,0
Cc1cc(NS(=O)(=O)c2ccc(NC(=O)COc3ccc(Br)cc3)cc2)nc(C)n1,-,-,-,0,-,-

# Compound activity: PubChem, several laboratories
